We go through ten compounds from ChEMBL document CHEMBL1165965, “Synthesis and structure-activity relationships of 1,2,3,4-tetrahydropyrido[2,3-b]pyrazines as potent and selective inhibitors of the anaplastic lymphoma kinase” (Bioorg Med Chem, 2010).

Assay [1] concerns the target Interleukin-1 receptor-associated kinase 1 (Homo sapiens) (UniProt P51617). Description: Inhibition of IRAK1 at 1 uM.
Assay [2] relates to Proto-oncogene tyrosine-protein kinase receptor Ret (Homo sapiens), P07949 [V804M]. Description: Inhibition of RET V804M mutant at 1 uM.
The target in assay [3] is Serine/threonine-protein kinase 33 (Homo sapiens) (UniProt Q9BYT3). In words: Inhibition of STK33 at 1 uM.
For assay [4], the target named is Dual specificity testis-specific protein kinase 1 (Homo sapiens) (UniProt Q15569). In words: Inhibition of TESK1 at 1 uM.
Assay [5] addresses T1, Dual specificity protein kinase TTK (Homo sapiens) (UniProt P33981).
T1 sequence (whole entry): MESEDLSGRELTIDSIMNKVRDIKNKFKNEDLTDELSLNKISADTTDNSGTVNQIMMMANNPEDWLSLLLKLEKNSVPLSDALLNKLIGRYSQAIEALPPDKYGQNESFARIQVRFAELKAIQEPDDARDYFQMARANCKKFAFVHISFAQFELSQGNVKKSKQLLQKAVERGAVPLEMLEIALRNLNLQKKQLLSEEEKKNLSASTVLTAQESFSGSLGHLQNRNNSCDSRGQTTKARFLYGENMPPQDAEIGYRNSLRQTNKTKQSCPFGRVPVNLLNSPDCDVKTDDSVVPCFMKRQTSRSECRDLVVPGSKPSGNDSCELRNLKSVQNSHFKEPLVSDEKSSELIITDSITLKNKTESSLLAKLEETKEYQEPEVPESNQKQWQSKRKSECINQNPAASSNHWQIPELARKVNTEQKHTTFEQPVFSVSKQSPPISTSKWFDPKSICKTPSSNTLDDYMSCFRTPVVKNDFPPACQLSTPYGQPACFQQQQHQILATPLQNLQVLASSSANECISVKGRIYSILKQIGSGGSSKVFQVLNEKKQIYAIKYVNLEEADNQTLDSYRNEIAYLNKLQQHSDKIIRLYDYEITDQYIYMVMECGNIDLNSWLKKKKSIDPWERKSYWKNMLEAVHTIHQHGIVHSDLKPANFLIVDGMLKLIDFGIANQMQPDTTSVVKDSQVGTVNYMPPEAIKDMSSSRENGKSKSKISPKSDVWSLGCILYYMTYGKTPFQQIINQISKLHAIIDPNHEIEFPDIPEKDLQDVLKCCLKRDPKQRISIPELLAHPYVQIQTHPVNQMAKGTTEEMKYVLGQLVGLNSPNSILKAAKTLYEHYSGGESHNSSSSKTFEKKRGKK
In words: Inhibition of TTK at 1 uM.

Assay [6] deals with Tyrosine-protein kinase ABL1 (Homo sapiens), P00519 [F317L]. Description: Inhibition of ABL1 F317L mutant at 1 uM.
Assay [7] concerns the target T2, Aurora kinase C (Homo sapiens) (UniProt Q9UQB9).
T2 sequence (whole entry): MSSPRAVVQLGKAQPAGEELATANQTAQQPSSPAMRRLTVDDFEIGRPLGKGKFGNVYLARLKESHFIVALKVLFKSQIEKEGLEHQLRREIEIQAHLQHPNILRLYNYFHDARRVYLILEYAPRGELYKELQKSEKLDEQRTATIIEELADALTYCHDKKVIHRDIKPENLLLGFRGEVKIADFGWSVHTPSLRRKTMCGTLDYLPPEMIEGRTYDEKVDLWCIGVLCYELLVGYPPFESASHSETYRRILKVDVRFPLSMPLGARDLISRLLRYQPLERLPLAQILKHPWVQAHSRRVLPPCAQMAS
Description: Inhibition of AURKC at 1 uM. In outline:
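Ambit KINOMEscan screen at a single concentration across a 250–400 kinase panel, recorded as percent inhibition. Selectivity was expressed as S(90), the fraction of kinases inhibited >90%.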

Assay [8] addresses Dual specificity tyrosine-phosphorylation-regulated kinase 1B (Homo sapiens) (UniProt Q9Y463). Description: Inhibition of DYRK1B at 1 uM.
The test system of assay [9] is Epidermal growth factor receptor (Homo sapiens), P00533 [L858R]. Description: Inhibition of EGFR L858R mutant at 1 uM. The format is protein assay. A digest of the protocol: (§1)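 Single-concentration screen using Ambit Bioscience KINOMEscan technology across a panel of 250–400 kinases. Per-kinase inhibition from this screen was summarized as S(90), the fraction of kinases inhibited by more than 90%.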

In assay [10] the target is T3, Ephrin type-A receptor 8 (Homo sapiens) (UniProt P29322).
T3 sequence (whole entry): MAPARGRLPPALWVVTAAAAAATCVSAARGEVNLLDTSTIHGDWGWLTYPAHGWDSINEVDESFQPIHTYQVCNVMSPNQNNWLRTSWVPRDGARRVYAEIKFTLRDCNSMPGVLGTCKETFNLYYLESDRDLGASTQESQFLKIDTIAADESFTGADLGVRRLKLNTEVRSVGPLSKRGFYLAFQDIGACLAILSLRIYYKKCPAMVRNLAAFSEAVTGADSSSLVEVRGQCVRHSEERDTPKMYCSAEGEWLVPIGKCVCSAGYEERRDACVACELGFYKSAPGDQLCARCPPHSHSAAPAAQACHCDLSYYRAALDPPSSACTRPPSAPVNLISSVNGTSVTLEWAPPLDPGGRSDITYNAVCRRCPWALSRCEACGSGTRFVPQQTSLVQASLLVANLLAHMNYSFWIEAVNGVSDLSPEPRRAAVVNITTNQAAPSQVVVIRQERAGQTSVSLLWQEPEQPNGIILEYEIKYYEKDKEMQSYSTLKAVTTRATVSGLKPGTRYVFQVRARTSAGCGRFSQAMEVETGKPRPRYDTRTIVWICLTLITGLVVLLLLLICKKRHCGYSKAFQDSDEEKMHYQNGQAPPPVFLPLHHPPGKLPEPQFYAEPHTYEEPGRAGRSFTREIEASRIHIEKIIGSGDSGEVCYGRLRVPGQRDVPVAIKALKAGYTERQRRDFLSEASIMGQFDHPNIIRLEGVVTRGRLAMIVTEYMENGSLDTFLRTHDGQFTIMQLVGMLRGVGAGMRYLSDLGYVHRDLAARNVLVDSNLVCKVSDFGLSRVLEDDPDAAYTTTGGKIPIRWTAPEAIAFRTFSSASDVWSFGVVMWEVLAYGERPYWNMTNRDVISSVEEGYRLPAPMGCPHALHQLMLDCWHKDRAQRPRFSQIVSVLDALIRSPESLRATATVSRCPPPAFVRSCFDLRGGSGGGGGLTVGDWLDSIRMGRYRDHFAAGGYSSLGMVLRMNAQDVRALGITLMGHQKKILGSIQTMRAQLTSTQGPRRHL
Description: Inhibition of EPHA8 at 1 uM. A digest of the protocol:
as §1

Structures are written as SMILES.

Dual specificity tyrosine-phosphorylation-regulated kinase 1B (Homo sapiens), sequence (Q9Y463 whole entry, looked up): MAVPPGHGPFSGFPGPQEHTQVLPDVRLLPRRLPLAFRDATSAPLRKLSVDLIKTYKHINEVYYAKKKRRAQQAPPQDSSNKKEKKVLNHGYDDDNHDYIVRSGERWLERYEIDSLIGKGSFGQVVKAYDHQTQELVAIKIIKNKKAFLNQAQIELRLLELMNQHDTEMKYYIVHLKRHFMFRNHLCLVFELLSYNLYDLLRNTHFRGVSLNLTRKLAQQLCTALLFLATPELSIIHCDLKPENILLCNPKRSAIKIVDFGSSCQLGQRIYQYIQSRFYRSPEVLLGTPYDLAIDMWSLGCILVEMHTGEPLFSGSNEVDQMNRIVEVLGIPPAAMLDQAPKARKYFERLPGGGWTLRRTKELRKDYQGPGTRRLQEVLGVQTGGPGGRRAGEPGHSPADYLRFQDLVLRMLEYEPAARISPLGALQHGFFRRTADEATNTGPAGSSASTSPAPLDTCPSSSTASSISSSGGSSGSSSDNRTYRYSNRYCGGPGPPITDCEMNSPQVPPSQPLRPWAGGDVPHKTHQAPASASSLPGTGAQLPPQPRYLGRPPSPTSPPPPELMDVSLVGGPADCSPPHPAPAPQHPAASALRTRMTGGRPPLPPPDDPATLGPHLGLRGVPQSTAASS
Dual specificity testis-specific protein kinase 1 (Homo sapiens), sequence (Q15569 whole entry, looked up): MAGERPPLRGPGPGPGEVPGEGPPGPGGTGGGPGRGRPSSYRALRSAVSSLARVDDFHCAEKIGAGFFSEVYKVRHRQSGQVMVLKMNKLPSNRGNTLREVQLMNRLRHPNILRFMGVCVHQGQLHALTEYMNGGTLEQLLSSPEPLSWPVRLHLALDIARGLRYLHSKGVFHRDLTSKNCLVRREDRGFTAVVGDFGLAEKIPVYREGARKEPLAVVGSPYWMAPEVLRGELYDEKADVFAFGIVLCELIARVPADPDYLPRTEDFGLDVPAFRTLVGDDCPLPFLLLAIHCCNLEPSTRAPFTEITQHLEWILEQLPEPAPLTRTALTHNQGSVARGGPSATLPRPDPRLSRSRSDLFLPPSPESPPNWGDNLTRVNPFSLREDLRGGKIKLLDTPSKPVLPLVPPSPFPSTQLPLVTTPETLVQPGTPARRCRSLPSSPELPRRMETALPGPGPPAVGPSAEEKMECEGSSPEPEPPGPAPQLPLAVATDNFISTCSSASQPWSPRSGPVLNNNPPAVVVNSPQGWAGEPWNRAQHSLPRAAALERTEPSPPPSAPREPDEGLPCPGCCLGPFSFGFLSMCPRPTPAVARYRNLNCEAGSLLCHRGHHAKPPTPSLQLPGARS
Proto-oncogene tyrosine-protein kinase receptor Ret (Homo sapiens), P07949 [V804M], sequence (P07949 whole entry V804M): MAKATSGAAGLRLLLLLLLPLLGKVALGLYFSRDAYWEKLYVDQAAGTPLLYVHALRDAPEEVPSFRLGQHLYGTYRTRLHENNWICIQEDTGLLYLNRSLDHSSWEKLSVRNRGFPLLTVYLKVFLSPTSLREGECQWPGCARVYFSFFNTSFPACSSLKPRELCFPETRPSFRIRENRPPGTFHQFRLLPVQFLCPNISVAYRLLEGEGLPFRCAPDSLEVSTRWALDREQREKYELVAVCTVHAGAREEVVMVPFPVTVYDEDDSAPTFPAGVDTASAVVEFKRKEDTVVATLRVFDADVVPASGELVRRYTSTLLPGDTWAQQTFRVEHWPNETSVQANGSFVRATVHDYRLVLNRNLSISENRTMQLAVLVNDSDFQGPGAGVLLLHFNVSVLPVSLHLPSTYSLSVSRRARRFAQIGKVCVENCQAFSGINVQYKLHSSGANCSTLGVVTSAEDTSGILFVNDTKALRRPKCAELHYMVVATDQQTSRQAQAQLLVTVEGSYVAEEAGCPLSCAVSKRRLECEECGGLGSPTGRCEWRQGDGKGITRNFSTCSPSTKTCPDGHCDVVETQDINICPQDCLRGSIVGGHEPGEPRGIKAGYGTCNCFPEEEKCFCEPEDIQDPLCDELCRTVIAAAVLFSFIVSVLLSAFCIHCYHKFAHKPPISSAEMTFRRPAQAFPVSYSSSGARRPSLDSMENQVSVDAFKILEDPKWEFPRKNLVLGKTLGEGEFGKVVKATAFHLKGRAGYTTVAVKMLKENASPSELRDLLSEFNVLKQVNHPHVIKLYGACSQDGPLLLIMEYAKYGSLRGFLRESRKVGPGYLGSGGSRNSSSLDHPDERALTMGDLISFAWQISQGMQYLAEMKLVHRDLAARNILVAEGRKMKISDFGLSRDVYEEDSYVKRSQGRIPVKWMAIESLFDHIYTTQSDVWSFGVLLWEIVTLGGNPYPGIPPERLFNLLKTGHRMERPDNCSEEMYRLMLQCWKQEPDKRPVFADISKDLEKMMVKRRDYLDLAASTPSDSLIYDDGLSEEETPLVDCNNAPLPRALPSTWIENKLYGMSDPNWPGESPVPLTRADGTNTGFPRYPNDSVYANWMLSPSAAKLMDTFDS
Tyrosine-protein kinase ABL1 (Homo sapiens), P00519 [F317L], sequence (P00519 whole entry F317L): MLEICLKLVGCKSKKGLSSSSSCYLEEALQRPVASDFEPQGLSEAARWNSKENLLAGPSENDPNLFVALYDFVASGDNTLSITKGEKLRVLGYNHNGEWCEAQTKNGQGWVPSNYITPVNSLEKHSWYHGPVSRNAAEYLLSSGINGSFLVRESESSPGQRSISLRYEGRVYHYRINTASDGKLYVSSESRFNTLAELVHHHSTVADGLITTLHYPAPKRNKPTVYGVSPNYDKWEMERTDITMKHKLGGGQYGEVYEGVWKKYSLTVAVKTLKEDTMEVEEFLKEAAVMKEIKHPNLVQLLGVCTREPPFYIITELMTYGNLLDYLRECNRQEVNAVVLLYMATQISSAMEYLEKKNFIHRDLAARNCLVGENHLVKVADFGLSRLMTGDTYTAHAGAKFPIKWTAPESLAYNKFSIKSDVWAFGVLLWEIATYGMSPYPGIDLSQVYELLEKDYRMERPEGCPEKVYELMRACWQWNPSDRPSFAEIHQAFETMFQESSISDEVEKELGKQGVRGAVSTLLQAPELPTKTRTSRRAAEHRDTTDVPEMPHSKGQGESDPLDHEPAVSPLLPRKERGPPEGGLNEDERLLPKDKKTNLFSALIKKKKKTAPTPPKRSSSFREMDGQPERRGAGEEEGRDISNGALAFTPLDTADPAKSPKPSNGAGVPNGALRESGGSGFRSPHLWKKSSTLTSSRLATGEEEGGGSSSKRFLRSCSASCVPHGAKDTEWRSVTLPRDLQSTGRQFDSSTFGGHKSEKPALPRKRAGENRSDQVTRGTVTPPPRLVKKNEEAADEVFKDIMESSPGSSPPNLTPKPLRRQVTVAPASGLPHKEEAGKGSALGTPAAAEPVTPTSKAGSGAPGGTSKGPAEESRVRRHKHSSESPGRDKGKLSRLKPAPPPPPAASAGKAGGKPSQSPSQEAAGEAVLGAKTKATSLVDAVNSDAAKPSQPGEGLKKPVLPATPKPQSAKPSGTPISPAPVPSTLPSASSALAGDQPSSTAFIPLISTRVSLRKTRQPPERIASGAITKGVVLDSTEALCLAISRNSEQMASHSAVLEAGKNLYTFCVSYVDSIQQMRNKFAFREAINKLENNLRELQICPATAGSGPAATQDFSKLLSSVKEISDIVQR
Interleukin-1 receptor-associated kinase 1 (Homo sapiens), sequence (P51617 whole entry, looked up): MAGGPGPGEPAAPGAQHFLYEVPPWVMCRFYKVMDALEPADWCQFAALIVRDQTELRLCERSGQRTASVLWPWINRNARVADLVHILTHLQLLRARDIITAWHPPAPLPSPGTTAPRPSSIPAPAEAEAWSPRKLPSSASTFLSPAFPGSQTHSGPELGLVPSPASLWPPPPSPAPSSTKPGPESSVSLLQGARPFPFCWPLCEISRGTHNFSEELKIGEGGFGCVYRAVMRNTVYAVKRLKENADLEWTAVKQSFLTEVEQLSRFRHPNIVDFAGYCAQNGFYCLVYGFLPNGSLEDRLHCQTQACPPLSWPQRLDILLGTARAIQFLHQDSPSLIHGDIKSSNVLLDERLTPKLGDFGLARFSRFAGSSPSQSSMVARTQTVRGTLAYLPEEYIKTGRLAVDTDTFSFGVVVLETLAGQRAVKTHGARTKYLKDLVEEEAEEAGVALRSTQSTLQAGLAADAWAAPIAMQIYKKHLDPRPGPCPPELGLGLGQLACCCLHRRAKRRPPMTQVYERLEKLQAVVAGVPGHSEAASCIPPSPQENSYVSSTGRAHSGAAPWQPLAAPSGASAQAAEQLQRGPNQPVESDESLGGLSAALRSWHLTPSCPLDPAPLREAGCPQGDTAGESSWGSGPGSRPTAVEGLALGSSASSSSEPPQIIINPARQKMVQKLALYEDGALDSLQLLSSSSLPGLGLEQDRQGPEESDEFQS
Serine/threonine-protein kinase 33 (Homo sapiens), sequence (Q9BYT3 whole entry, looked up): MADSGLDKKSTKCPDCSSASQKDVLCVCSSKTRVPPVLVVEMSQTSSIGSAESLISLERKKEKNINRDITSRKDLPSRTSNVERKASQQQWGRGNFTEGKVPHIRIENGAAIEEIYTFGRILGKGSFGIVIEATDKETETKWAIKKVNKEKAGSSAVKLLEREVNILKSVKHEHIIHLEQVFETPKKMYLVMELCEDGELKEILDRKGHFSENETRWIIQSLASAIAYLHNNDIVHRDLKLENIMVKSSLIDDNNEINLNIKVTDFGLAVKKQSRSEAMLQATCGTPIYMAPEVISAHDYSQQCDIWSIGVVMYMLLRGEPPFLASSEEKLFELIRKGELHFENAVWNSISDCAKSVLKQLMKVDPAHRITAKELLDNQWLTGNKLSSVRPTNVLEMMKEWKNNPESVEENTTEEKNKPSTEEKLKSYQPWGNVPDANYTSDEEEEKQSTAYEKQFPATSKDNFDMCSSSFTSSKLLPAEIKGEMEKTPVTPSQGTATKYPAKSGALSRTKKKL

By inhibition is commonly meant the drop in the measured response relative to a control, in per cent. A low value points to a weak effect. Consider `FC(F)(F)c1ccc(Cl)cc1CN1CCNc2ncc(-c3ccnc(N4CCNCC4)c3)cc21`, for which the inhibition in assay [1] is below 50%; in [2] it was 76%; in assay [3], below 50%; in assay [4] it was below 50%; in assay [5], below 50%; in assay [6] it was below 50%. The inhibition in assay [7] is 92%; in assay [8], below 50%; in assay [9], below 50%; in assay [10], below 50%.

For `CN1CCN(c2ccc(-c3cnc4c(c3)N(Cc3cc(F)ccc3F)CCN4)cn2)CC1`, the inhibition in assay [1], in [2], in assay [3], in assay [4], in assay [5] and in assay [6] was below 50% throughout. Also, the inhibition in [7], in assay [8], in assay [9] and in [10] was below 50% each time.

In the case of `CN1CCN(c2ccc(-c3cnc4c(c3)N(Cc3cc(Cl)ccc3Cl)CCN4)cn2)CC1`, the inhibition in [1], in [2], in [3], in assay [4], in assay [5] and in assay [6] was below 50% throughout. Besides, the inhibition in assay [7], in assay [8], in [9] and in [10] was below 50% each time.

Take `O=C(O)c1ccc(-c2cnc3c(c2)N(Cc2cc(Cl)ccc2C(F)(F)F)CCN3)cc1`: the inhibition in assay [4], in assay [5], in [6], in assay [7], in assay [9] and in [10] was below 50% throughout.

For `CN1CCN(c2ccc(-c3cnc4c(c3)N(Cc3cc(Cl)ccc3C(F)(F)F)CCN4)cn2)CC1`, the inhibition in assay [1], in assay [2], in assay [3], in assay [4], in assay [5] and in assay [6] was below 50% throughout. Moreover, the inhibition in [7], in assay [8], in [9] and in [10] was below 50% in each case.

With `COC1CCN(C(=O)c2ccc(-c3cnc4c(c3)N(Cc3cc(Cl)ccc3C(F)(F)F)CCN4)cc2)CC1`, the inhibition is below 50% in assay [4]; below 50% in assay [5]; 79.5% in assay [7]; below 50% in [9]; below 50% in assay [10].

As for `O=C(c1ccc(-c2cnc3c(c2)N(Cc2cc(Cl)ccc2C(F)(F)F)CCN3)cc1)N1CCC(N2CCCC2)CC1`, the inhibition in assay [3] is 79.8%; in assay [4], 88.5%; in assay [5], below 50%; in assay [7], 96.9%; in assay [9] it was below 50%; in [10] it was below 50%.

Take `CN1CCN(c2ccc(-c3cnc4c(c3)N(Cc3c(F)ccc(F)c3Cl)CCN4)cn2)CC1`: the inhibition in assay [1] is below 50%; in assay [2], below 50%; in assay [3], below 50%; in [4], below 50%; in [5] it was below 50%; in assay [6], 77%. Further, the inhibition in assay [7], in assay [8], in assay [9] and in assay [10] was below 50% in each case.

Consider `O=C(c1ccc(-c2cnc3c(c2)N(Cc2cc(Cl)ccc2C(F)(F)F)CCN3)cc1)N1CCCCC1`, for which the inhibition in [4], in assay [5], in [7], in assay [9] and in assay [10] was below 50% each time.

Turning to `CC(=O)N1CCN(c2cc(-c3cnc4c(c3)N(Cc3cc(Cl)ccc3C(F)(F)F)CCN4)ccn2)CC1`, the inhibition in [1], in assay [2], in assay [3], in [4], in assay [5] and in assay [6] was below 50% in each case. The inhibition in assay [7] is 89%; in assay [8], below 50%; in assay [9], below 50%; in [10] it was below 50%.
